# Source: PubChem BioAssay (Johns Hopkins Ion Channel Center)
# Kir21 inh – inhibitors of mouse Kir2.1 inward-rectifier potassium channel; Inward rectifier potassium channel 2 (Mus musculus), P35561; HEK293-Kir2.1, FluxOR thallium flux fluorescence; active compounds read low; B-score at 10 µM; 310,000 tested, 0.85% active; AID 1672, 2009;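 active means fluorescence ratio B-score at or below minus 3 SD of library scores, with starting-brightness B-score within 2 SD, cut at about -4.2 in these data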;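 further: channel flux triggered by added potassium and thallium sulfate stimulus; B-score of peak minus minimum fluorescence over baseline after thallium stimulus; more negative B-score means stronger Kir2.1 block with less thallium influx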
# KCNK9 inh – KCNK9 potassium channel inhibitors, primary screen, HEK293 cells, thallium flux; Potassium channel subfamily K member 9 (Homo sapiens), Q9NPC2; FluxOR thallium flux fluorescence; active compounds read low; B-score at 10 µM; 310,000 tested, 1.2% active;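 active means ratio B-score over 3 SD below the library mean, with starting fluorescence within 5 SD of its mean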;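 further: negative B-score means less thallium flux so channel inhibition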
# hERG protect – hERG rescue from dofetilide block, primary screen, cell-based, CHO-hERG, FluxOR thallium flux, dofetilide IC70; dofetilide IC70 present; activation (rescue from dofetilide block), less the hit threshold, % at 10 µM; Voltage-gated inwardly rectifying potassium channel KCNH2 (Homo sapiens), Q12809; 310,000 tested, 0.51% active;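 active means activation above the mean of controls blocked by dofetilide plus 5 SD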;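 further: thallium influx through hERG after potassium depolarization seen as dye fluorescence rise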
# Target sequence (Q12809 whole entry, looked up): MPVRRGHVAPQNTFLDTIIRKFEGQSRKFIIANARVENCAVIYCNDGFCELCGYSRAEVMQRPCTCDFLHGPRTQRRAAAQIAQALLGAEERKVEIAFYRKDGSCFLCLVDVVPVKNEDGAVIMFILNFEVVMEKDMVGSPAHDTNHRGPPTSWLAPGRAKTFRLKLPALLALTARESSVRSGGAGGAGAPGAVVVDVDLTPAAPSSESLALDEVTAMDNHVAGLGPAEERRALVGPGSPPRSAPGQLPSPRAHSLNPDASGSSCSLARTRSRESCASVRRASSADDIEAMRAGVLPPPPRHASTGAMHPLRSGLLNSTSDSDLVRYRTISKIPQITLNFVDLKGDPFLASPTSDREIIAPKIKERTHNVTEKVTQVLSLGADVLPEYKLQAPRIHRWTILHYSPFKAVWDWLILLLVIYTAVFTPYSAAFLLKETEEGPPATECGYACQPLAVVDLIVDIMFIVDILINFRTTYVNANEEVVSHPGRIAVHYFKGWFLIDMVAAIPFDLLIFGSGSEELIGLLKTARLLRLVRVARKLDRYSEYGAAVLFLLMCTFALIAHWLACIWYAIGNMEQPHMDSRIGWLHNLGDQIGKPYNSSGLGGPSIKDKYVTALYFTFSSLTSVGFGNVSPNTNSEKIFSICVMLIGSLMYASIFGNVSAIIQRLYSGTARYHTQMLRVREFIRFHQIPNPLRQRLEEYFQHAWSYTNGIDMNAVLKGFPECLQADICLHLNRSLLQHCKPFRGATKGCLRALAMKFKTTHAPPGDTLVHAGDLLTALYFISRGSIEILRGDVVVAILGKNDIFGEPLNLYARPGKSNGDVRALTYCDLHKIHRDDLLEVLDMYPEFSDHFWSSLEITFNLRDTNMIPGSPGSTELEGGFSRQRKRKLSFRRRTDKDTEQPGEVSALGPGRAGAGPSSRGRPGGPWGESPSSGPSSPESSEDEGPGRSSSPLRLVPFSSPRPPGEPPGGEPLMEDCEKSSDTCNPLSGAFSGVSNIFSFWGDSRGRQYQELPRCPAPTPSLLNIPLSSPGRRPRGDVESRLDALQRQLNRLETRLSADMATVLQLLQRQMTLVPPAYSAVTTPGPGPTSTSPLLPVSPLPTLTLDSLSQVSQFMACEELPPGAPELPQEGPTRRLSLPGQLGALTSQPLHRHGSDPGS
# KCNQ1 block – inhibitors of human KCNQ1 channel, primary screen, cell-based, thallium flux, high-throughput; Potassium voltage-gated channel subfamily KQT member 1 (Homo sapiens), P51787; CHO-K1 KCNQ1, FluxOR thallium flux fluorescence; active compounds read high; B-score at 10 µM; 310,000 tested, 1.3% active; AID 2642, 2010;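 active means compounds whose thallium flux B-score, printed positive for inhibition, exceeds three library SD while starting fluorescence stays within three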;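 further: channel opened by potassium depolarization with thallium stimulus after 20 min compound exposure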
# KCNK3 inh – human KCNK3 channel inhibitors, primary screen, CHO cells, FluxOR thallium flux, B-score | Potassium channel subfamily K member 3 (Homo sapiens), O14649 | FluxOR fluorescence; active compounds read low | B-score at 10 µM | 340,000 tested, 0.84% active | AID 602410, 2012;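 active means B-score under library mean minus 4 SD, starting fluorescence ratio at most library mean plus 5 SD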;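 further: more negative B-score means stronger inhibition of thallium flux through KCNK3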
# KCNQ1 pot – potentiators or activators of KCNQ1 channel, primary screen, cell-based, thallium flux, high-throughput. Potassium voltage-gated channel subfamily KQT member 1 (Homo sapiens), P51787. CHO-K1 KCNQ1, thallium flux FluxOR fluorescence; active compounds read high. B-score at 10 µM. 310,000 tested, 0.35% active. AID 2648, 2010;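 active means fluorescence ratio B-score, a plate-corrected score, at least three library SD, with initial intensity B-score within 5 SD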
#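 Material: CHO-K1 cells stably expressing KCNQ1. Medium: assay buffer for compound exposure, DMSO matched across wells. Reagent: K+/Tl+ depolarizing stimulus. Compound dosing: single-concentration screen. Times: 37 °C overnight plating, 90-min dark dye load, 20-min compound pretreatment. Technique: FluxOR Tl+ flux fluorescence.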
# KCNK9 block conf – KCNK9 potassium channel inhibitors, confirmation, HEK293 cells, thallium flux, duplicate. shares compounds with KCNK9 inh. FluxOR thallium flux fluorescence. inhibition, % at 10 µM. 4,900 tested, 43% active;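 active means thallium signal inhibited by more than 5 SD of the compound-free buffer control wells, on both duplicate plates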;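 further: 0% = assay buffer control wells without compound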
# Kir21 sel – mouse Kir2.1 channel inhibition, confirmation, selectivity assay for KCNK9 modulator project, cell-based, HEK293, thallium flux | 4,900 tested, 4% active | inhibition, % at 10 µM | Kir2.1 cells, FluxOR thallium flux fluorescence | AID 492993, 2010 | shares compounds with KCNK9 inh;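 active means thallium signal drop more than 5 SD beyond the mean of the no-compound control wells, seen in both duplicate plates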;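 further: signal is fluorescence rise after thallium addition divided by baseline fluorescence; plate controls were assay buffer only for no effect and full block by chlorpromazine control for full effect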
# HEK293 Tl ctr – thallium flux in non-induced HEK293 cells, confirmation, counter-screen for KCNK9 inhibitor project, cell-based, second counter screen, non-induced KCNK9-HEK293; inhibition, % at 10 µM; 4,900 tested, 40% active; FluxOR thallium flux; shares compounds with KCNK9 inh;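 active means thallium signal drop beyond 5 SD of the untreated control mean, on both duplicate plates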;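 further: plate controls were buffer only IC0 wells for no effect and SID17386958 at its maximal inhibitory level for full effect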
# Numbers without * were called inactive; i = inactive; . = no result shown. Only some compounds are listed: those with a hit (about 3.7% of all), similar ones and a draw of the others.
SMILES,Kir21 inh,KCNK9 inh,hERG protect,KCNQ1 block,KCNK3 inh,KCNQ1 pot,KCNK9 block conf,Kir21 sel,HEK293 Tl ctr
COc1ccc(COC(=O)Nc2cc3c(C(F)(F)F)nn(C)c3s2)cc1,-0.52,i,-11,i,i,i,i,i,i
Cc1ccccc1OCC(=O)N1CCc2ccccc2C1,0.08,i,-6,i,i,i,.,.,.
Cc1onc(-c2ccccc2)c1C(=O)OCC(=O)N1CCC(C)CC1,.,.,.,.,i,.,.,.,.
CN(C)c1nc(Nc2ccccc2)nc(N(C)C)n1,1.1,i,-11,i,i,i,.,.,.
CC(C)CN(C(=O)C1CCCO1)c1c(N)n(CC(C)C)c(=O)[nH]c1=O (stereo unspecified),.,.,.,.,i,.,.,.,.
COC(=O)c1c(N)sc2c1CCN(c1ncc(C(F)(F)F)cc1Cl)C2,-0.42,-9.4*,-4,i,i,i,38%*,i,i
C=CCNC(=O)c1ccccc1NC(=O)c1ccccc1N(C)S(C)(=O)=O,0.43,i,-4,i,i,i,.,.,.
CC(C)NC(=O)C1CCCN(c2nnc(-n3cccc3)s2)C1 (stereo unspecified),0.26,i,-6,i,i,i,.,.,.
Cc1ccc(C)n1-c1nn(S(=O)(=O)c2ccccc2)c2cccc(F)c12,0.93,-15*,-3,i,i,i,58%*,i,42%*
Cc1ccccc1OCC(O)CN1CCN(CCN2C(=O)c3cccc4cccc(c34)C2=O)CC1 (stereo unspecified),0.09,i,-10,i,i,i,i,i,i
O=C(COC(=O)c1cccc(S(=O)(=O)N2CCOCC2)c1)NCc1ccccc1,.,.,.,.,i,.,.,.,.
COc1cc(C(=O)N/N=C/c2ccc(OC)c(CN3CCN(c4ccc(F)cc4)CC3)c2)ccc1O,-1.1,i,-28,i,i,i,i,i,i
CCOc1ccc(CCNC(=O)c2ccccc2OCc2c(C)noc2C)cc1OCC,-2.2,i,-9,i,i,i,.,.,.
CCc1noc(C)c1C(=O)N1CCOCC1,-0.29,i,-11,i,i,i,.,.,.
Cc1ccc2oc(-c3cccc(NC(=S)NC(=O)/C=C/c4ccco4)c3)nc2c1,-0.11,i,-11,i,i,i,i,i,i
Cc1cccc(NC(=O)CCSc2nnc(Cc3ccccc3)o2)c1,0.57,i,-10,i,i,i,i,i,i
Cn1c(-c2ccc3c(c2)OCO3)cnc1NCc1cccc(Cl)c1,-2.7,i,-16,i,i,i,.,.,.
O=C(NCCCN1CCCC1=O)c1cccc(S(=O)(=O)Nc2ccc(Br)cc2)c1,-0.61,i,-15,i,i,i,.,.,.
O=C(COc1ccc2c3c(c(=O)oc2c1)CCC3)N[C@@H](CSCc1ccccc1)C(=O)O,1.6,i,-8,i,i,i,.,.,.
